≈ marks a conversion by molar mass, not a printed value. Calls of active or inactive are those of the source. The calls are words filed in the database; no cut-off is given here.
Experiments:
[1] = system: Spodoptera exigua; assay: Insecticidal activity against Spodoptera exigua second-instar larvae feeded on 400 ppm compound treated lepidopteran diet assessed as insect mortality measured 5 days post compound treatment under green house conditions; assay type: functional; settings: at 400 ppm
[2] = system: Tetranychus urticae; assay: Insecticidal activity against female Tetranychus urticae (two-spotted spider mite) infested cotton leaf disks followed by 2.5 ppm compound spraying after oviposit assessed as insect mortality measured after 6 days post compound application under green house conditions; assay type: functional; settings: foliar, 144 h
[3] = system: Heliothis virescens; assay: Insecticidal activity against Heliothis virescens (tobacco budworm) second-instar larvae infested on 25 ppm compound pre-treated cotton cotyledon disk assessed as insect mortality measured 5 days post compound treatment under green house conditions; assay type: functional
In short: (§1)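 Leaf disks treated, air-dried and placed singly in cups. Cotton cotyledon disks each get one second-instar tobacco budworm larva; cabbage leaf disks each get one second-instar cabbage looper larva. Cups are capped and held in a growth chamber at 25 °C, 50-55% RH, 14 h light/10 h dark for 5 days.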

[4] = system: Heliothis virescens; assay: Insecticidal activity against Heliothis virescens (tobacco budworm) second-instar larvae infested on 400 ppm compound pre-treated cotton cotyledon disk assessed as insect mortality measured 5 days post compound treatment under green house conditions; assay type: functional
[5] = system: Aphis gossypii; assay: Insecticidal activity against Aphis gossypii (cotton aphid) infested one week old Crookneck squash plants assessed as insect mortality at 50 ppm measured after 3 days post compound application under green house conditions; assay type: functional; settings: 72 h
[6] = system: Trichoplusia ni; assay: Insecticidal activity against Trichoplusia ni (cabbage looper) second-instar larvae infested on 25 ppm compound pre-treated cabbage leaf disk assessed as insect mortality measured 5 days post compound treatment under green house conditions; assay type: functional; in short: as §1
[7] = system: Aphis gossypii; assay: Insecticidal activity against Aphis gossypii (cotton aphid) infested one week old Crookneck squash plants assessed as insect mortality measured after 3 days post compound application under green house conditions; assay type: functional; settings: for LC50: Aphis gossypii, 72 h
[8] = system: Myzus persicae; assay: Insecticidal activity against Myzus persicae (green peach aphid) assessed as insect mortality at 50 ppm; assay type: functional
[9] = system: Spodoptera exigua; assay: Insecticidal activity against Spodoptera exigua second-instar larvae feeded on 25 ppm compound treated lepidopteran diet assessed as insect mortality measured 5 days post compound treatment under green house conditions; assay type: functional
[10] = system: Trichoplusia ni; assay: Insecticidal activity against Trichoplusia ni (cabbage looper) second-instar larvae infested on 400 ppm compound pre-treated cabbage leaf disk assessed as insect mortality measured 5 days post compound treatment under green house conditions; assay type: functional; settings: at 400 ppm
[11] = system: Bemisia tabaci; assay: Insecticidal activity against Bemisia tabaci (sweet potato whitefly) second-instar larvae infested five weeks old cotton plants followed by compound 250 ppm compound spraying after insect oviposit assessed as insect mortality measured 13 days post compound treatment under green house conditions; assay type: functional
[12] = system: Bemisia tabaci
[13] = system: Aphis gossypii

Cc1cc(-c2ccc(F)c(F)c2)sc1-c1nc(-c2c(F)cccc2Cl)nn1C
mortality [1]: 90% | mortality at 2.5 ppm [2]: 60% | mortality [3]: 20% | mortality [4]: 90% | mortality at 50 ppm [5]: < 50% | mortality [6]: 40% | LC90 [7]: 22.3 ppm | LC50 [7]: 4.41 µg/mL (≈ 10.5 µM) | LC50 [8]: 88 µg/mL (≈ 210 µM) | mortality [9]: 0% | mortality [10]: 90% | mortality [11]: 90%

Cc1cc(-c2ccc(Cl)cc2F)sc1-c1nc(-c2c(F)cccc2Cl)nn1C
mortality [1]: 70% | mortality [12]: inactive | mortality at 2.5 ppm [2]: 90% | mortality [3]: 20% | mortality [4]: 90% | mortality at 50 ppm [5]: < 50% | mortality [6]: 40% | LC50 [7]: 4.93 µg/mL (≈ 11.3 µM) | LC50 [8]: 91 µg/mL (≈ 209 µM) | mortality [9]: 0% | mortality [10]: 90%

Cc1cc(-c2ccc(F)c(Cl)c2)sc1-c1nc(-c2c(F)cccc2Cl)nn1C
mortality [1]: 80% | mortality [12]: inactive | mortality at 2.5 ppm [2]: 60% | mortality [3]: 0% | mortality [4]: 90% | mortality [6]: 60% | LC50 [7]: 9.28 µg/mL (≈ 21.3 µM) | mortality [13]: inactive | LC50 [8]: 55 µg/mL (≈ 126 µM) | mortality [9]: 0% | mortality [10]: 90%
